Compound activity (PubChem)
PolyA inhibitor – inhibitors of polyadenylation in S. cerevisiae. AID 1875. 300,000 tested, 0.02% active. activity score, % at 12 µM. S. cerevisiae SKY197-pL101 polyadenylation reporter, beta-gal luminescence; efflux-impaired pdr1/pdr3 knockout yeast; score 100 = 6 SD above DMSO;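 active = lowest replicate activity score at least 50, where 100 means six control SD above control mean; inconclusive = lowest score under 50 but half or more replicates reach 50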;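 also: yeast exposed to compound for 9 h at 30 °C; higher score means more reporter readthrough which indicates perturbed polyadenylation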
Mot1-301 SUMO – blocks SUMOylation pathway, rescuing yeast Mot1-301 growth | S. cerevisiae Mot1-301 growth rescue, ATP luminescence, 38.5C; percent above DMSO median, 100 means doubled | growth rescue, % at 18.8 µM | 320,000 tested, 1% active;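 active = every valid replicate shows activation above 250% relative to neutral control wells; inactive = the rest, any valid replicate at or below 250%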;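 also: OY570 slx delta 5 strain wells were the positive control but not used for scaling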
IMP-1 inhibitor – blocks Pseudomonas aeruginosa IMP-1 metallo-beta-lactamase; inhibition, % at 5.6 µM; 290,000 tested, 0.45% active; purified IMP-1, nitrocefin hydrolysis, epi-absorbance fluorescence;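 active = inhibition above the mean plus 3 SD of all compounds in the same screening run, cut at about 4.5% in these data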;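 also: 0% = IMP-1 with DMSO and 100% = DMSO wells lacking enzyme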
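Test system: recombinant IMP-1 enzyme, purified / Medium: HEPES buffer pH 7.1 with ZnSO4 and Brij 35 / Doses: single dose, 5.6 µM / Times: 25 °C, 15 min preincubation, 25 min reaction / Detection: Epi-absorbance via hydrolysed-nitrocefin quenching of white-plate fluorescence, 480/530 nm, EDTA stop / Evaluation: percent inhibition from optical density relative to buffer-blank wells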
NLRP3 yeast inh – NALP3 inhibition in yeast | Yeast reconstituted NLRP3/ASC/caspase-1, beta-gal luminescence, 24 h | inhibition, % at 10 µM | 330,000 tested, 0.39% active;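 active = inhibition of 50% or more; inactive = inhibition below 50%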;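 also: plate controls were induced DMSO wells for no effect and uninduced yeast grown without galactose for full effect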
NALP1 yeast inh – inhibitors of NALP1 inflammasome in yeast. 280,000 tested, 0.61% active. S. cerevisiae NALP1/ASC/caspase-1 growth, X-gal OD620, 72 h. inhibition, % at 10 µM; in the data active = inhibition mostly above about 24%, no sharp cut-off; inactive = mostly below about 32%
VIM-2 inh – blocks Pseudomonas aeruginosa VIM-2 metallo-beta-lactamase. purified VIM-2, nitrocefin hydrolysis, epi-absorbance fluorescence. inhibition, % at 5.6 µM. 290,000 tested, 0.89% active;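 active = inhibition above the mean of all tested compounds plus 3 SD, cutoff set per screening run, cut at about 7.5% in these data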;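 also: red hydrolysis product quenches plate fluorescence so inhibitors raise well fluorescence; 0% = enzyme with DMSO and 100% = DMSO without enzyme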
NALP3 yeast conf – confirmation of NALP3 inhibitors in yeast; 1,300 tested, 81% active; shares compounds with NLRP3 yeast inh; inhibition, % at 10 µM; yeast expressing human NALP3, luminescence; AID 435006; in the data active = inhibition above about 48%
Casp1-ASC yeast – active in yeast caspase-1-ASC counter-screen for NALP3 inhibitors; yeast expressing Caspase-1-ASC, luminescence counter screen; shares compounds with NLRP3 yeast inh; inhibition, % at 10 µM; 1,000 tested, 66% active
NALP3 yeast rt – retest-confirmed inhibitor of NALP3 in yeast; shares compounds with NLRP3 yeast inh; yeast expressing human NALP3, luminescence read-out; inhibition, % at 10 µM; 1,000 tested, 53% active; AID 488794
* hit, by the source's call; ? = inconclusive; . = no result shown. This is a sample that favours compounds with a hit; in the whole collection about 2.9% have one here. Rule as the data show it, unless noted: active = inhibition above about 50%; inactive = the rest.

SMILES	PolyA inhibitor	Mot1-301 SUMO	IMP-1 inhibitor	NLRP3 yeast inh	NALP1 yeast inh	VIM-2 inh	NALP3 yeast conf	Casp1-ASC yeast	NALP3 yeast rt
COc1cccc(NC(=O)c2ccc(OC(F)(F)F)cc2)c1	1.1	11.7	.	50.2*	.	.	63.2*	40.7	19.2
Cc1noc(C)c1C(=O)Nc1nc2ccccc2s1	.	.	.	50.3*	.	.	48.8*	39.0	30.6
O=S(=O)(NCCC1=CCCCC1)c1ccc(Br)cc1	-2.5	-1.7	-4.2	14.4	1.5	-2.1	.	.	.
Cc1ccc(C(C[N+](=O)[O-])c2c(-c3ccccc3O)[nH][nH]c2=O)cc1 (stereo unspecified)	-62.6	271.6*	-1.4	50.8*	113.5*	4.5	50.7*	77.4*	58.1*
O=C(/C=C/c1ccccc1Cl)Nc1ccccc1	15.0	18.5	0.8	65.0*	-9.1	-0.9	75.5*	79.1*	74.3*
Cc1cccc(OCCCSc2nc3ccc(C)cc3[nH]2)c1	-9.2	94.5	-1.2	50.5*	51.4	1.7	52.6*	53.5*	41.6
O=C1/C(=C/c2ccccn2)SC(=S)N1c1cccc(O)c1	7.7	-3.6	0.2	81.3*	.	-2.5	73.6*	79.5*	51.4*
C=CCOc1ccccc1C(=O)/C=C1/C(=O)Nc2ccccc21	-5.3	-11.6	-3.8	59.4*	-22.8	-2.2	75.3*	53.2*	59.1*
COc1ccc(CC(=O)N(Cc2ccccc2)C(C)C)cc1	-9.8	-14.1	-3.4	26.3	2.1	-2.2	.	.	.
COc1ccc(C(=O)NCCCN2CCOCC2)cc1OC	-0.7	.	-2.3	17.2	-22.0	-3.2	.	.	.
O=C(COc1ccc(Cl)cc1)Nc1ccc(C(=O)O)cc1NC(=O)COc1ccc(Cl)cc1	-4.3	-11.6	1.1	-0.9	11.0	-1.1	.	.	.
Cc1cc(NC(=O)NN2CCOCC2)nn1-c1c(Cl)cc(Cl)cc1Cl	-5.4	-5.9	-1.5	10.5	5.6	-3.5	.	.	.
CCOC(=O)C1=C(COC(=O)CNC(=O)c2ccc(Cl)cc2Cl)NC(=O)NC1C (stereo unspecified)	5.1	-11.9	.	17.7	.	.	.	.	.
COc1cccc(C2/C(=C(/O)c3ccc(C)cc3)C(=O)C(=O)N2Cc2ccco2)c1 (stereo unspecified)	-2.6	-8.3	-0.4	17.6	18.3	-0.2	.	.	.
CCn1c(COc2ccc(C)cc2)nc2ccccc21	-18.3	-5.2	-2.7	64.7*	9.8	-4.0	78.8*	.	.
C/C(=N\NC(=S)NCCc1ccccc1)c1ccc(Cl)cc1Cl	11.5	13.5	-2.2	58.3*	-10.2	-2.6	39.0	76.8*	58.1*
COc1ccc(CNC(=O)[C@]2(C)CCC[C@@]3(C)C4CC[C@@]5(C)C[C@]4(CCC32)CC5=O)cc1 (stereo partly specified)	.	5.9	.	51.3*	.	.	35.1	.	.
CCOC(=O)c1cnc2c(C(F)(F)F)cccc2c1N1CCN(C)CC1	-18.6	-4.0	-2.5	9.6	10.1	4.8	.	.	.
COc1cccc(NC(=O)c2cnn(-c3ccccc3)c2C)c1	-22.1	-11.7	-3.8	51.1*	9.2	-1.6	59.0*	50.0	43.8
CN(CC(=O)Nc1ccc(F)cc1)C(=O)COC(=O)CCN1C(=O)C2CC=CCC2C1=O (stereo unspecified)	5.2	-2.7	-3.1	3.2	-0.5	-3.0	.	.	.
COc1cc(NC(=O)COC(=O)CNC(=O)C2CCCCC2)cc(OC)c1	.	12.6	.	4.5	.	.	.	.	.
CCOC(=O)C(=O)/C(C#N)=C/Nc1ccc(F)cc1	2.4	-4.2	1.7	6.6	-32.0	-2.8	.	.	.
Cc1cc(C)cc(OC(=O)COc2ccccc2C)c1	-9.5	3.6	-0.4	10.3	13.8	0.1	.	.	.
O=C(O)c1nn(Cc2csc(-c3ccccc3)n2)c(=O)c2ccccc12	7.6	6.2	-0.4	19.1	4.4	1.3	.	.	.
